# From ChEMBL document CHEMBL1138325, “Design, synthesis, in vitro, and in vivo characterization of phenylpiperazines and pyridinylpiperazines as potent and selective antagonists of the melanocortin-4 receptor” (J Med Chem, 2007)
# How the values were obtained:
# Melanocortin receptor 4 [1] = target: Melanocortin receptor 4 (Mus musculus, UniProt P56450); assay: Binding affinity to mouse MC4R
# [2] = Tmax in CD1 mouse at 10 mg/kg, po; type: ADME, organism-based; design: dose 10 mg/kg, route oral; conditions: in vivo
# Method in brief: (§1)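 CD-1 mice, three animals per route; single i.v. dose at 5 mg/kg and oral gavage at 10 mg/kg. Plasma PK parameters derived; brain concentrations and brain/plasma ratios taken from the i.v. dosing at 1 and 4 h.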
# [3] = Clearance in Sprague-Dawley rat at 5 mg/kg, iv and 10 mg/kg, po; type: ADME, organism-based; conditions: in vivo
# [4] = Volume of distribution in dog at 5 mg/kg, iv; type: ADME, organism-based, Canis lupus familiaris; design: dose 5 mg/kg, route intravenous; conditions: in vivo
# [5] = AUC in dog at 10 mg/kg, po; type: ADME, organism-based, Canis lupus familiaris; design: dose 10 mg/kg, route oral; conditions: plasma
# [6] = Half life in Sprague-Dawley rat at 5 mg/kg, iv and 10 mg/kg, po; type: ADME, organism-based; conditions: in vivo
# [7] = Drug level in CD1 mouse brain at 5 mg/kg, iv after 1 hr; type: ADME, organism-based; design: dose 5 mg/kg, route intravenous; conditions: read-out: Drug uptake
# Method in brief: (§2)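 CD-1 mice, three animals, dosed i.v. at 5 mg/kg and by oral gavage at 10 mg/kg. Plasma CL, Vd, t1/2, Cmax, Tmax, oral AUC and F% were derived. Brain concentrations and brain/plasma ratios at 1 and 4 h were taken from the i.v. dosing.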
# [8] = Drug level in CD1 mouse brain at 5 mg/kg, iv after 4 hrs; type: ADME, organism-based; design: dose 5 mg/kg, route intravenous; conditions: read-out: Drug uptake; method in brief: as §2
# [9] = Drug level in Sprague-Dawley rat brain at 10 mg/kg, po after 1 hr; type: ADME, organism-based; design: dose 10 mg/kg, route oral; conditions: read-out: Drug uptake
# [10] = Bioavailability in monkey at 10 mg/kg, po; type: ADME, organism-based, Macaca mulatta; conditions: rhesus monkey, in vivo
# [11] = AUC in monkey at 5 mg/kg, iv; type: ADME, organism-based, Macaca mulatta; design: dose 5 mg/kg, route intravenous; conditions: rhesus monkey, plasma
# [12] = Half life in CD1 mouse at 5 mg/kg, iv; type: ADME, organism-based; design: dose 5 mg/kg, route intravenous; conditions: in vivo; method in brief: as §2
# Melanocortin receptor 4 [13] = target: T1, Melanocortin receptor 4 (Homo sapiens, UniProt P32245); assay: Displacement of [125I]NDPMSH from human MC4R expressed in HEK293 cells; type: cell-based
# [14] = Cmax in CD1 mouse at 10 mg/kg, ip; type: ADME, organism-based; design: dose 10 mg/kg, route intraperitoneal; conditions: in vivo
# Method in brief: (§3)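 CD-1 mice, single intraperitoneal dose of 10 mg/kg, n = 3. Plasma concentration followed over time, giving Cmax, Tmax and AUC.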
# [15] = AUC in CD1 mouse at 10 mg/kg, ip; type: ADME, organism-based; design: dose 10 mg/kg, route intraperitoneal; conditions: plasma; method in brief: as §3
# [16] = Half life in dog at 5 mg/kg, iv; type: ADME, organism-based, Canis lupus familiaris; design: dose 5 mg/kg, route intravenous; conditions: in vivo
# [17] = Tmax in monkey at 10 mg/kg, po; type: ADME, organism-based, Macaca mulatta; design: dose 10 mg/kg, route oral; conditions: rhesus monkey, in vivo
# [18] = AUC in dog at 5 mg/kg, iv; type: ADME, organism-based, Canis lupus familiaris; design: dose 5 mg/kg, route intravenous; conditions: plasma
# [19] = Drug level in Sprague-Dawley rat brain at 10 mg/kg, po after 4 hrs; type: ADME, organism-based; design: dose 10 mg/kg, route oral; conditions: read-out: Drug uptake
# Cytochrome P450 3A4 = Cytochrome P450 3A4 (Homo sapiens, UniProt P08684); assay: Inhibition of CYP3A4; type: ADME
# [20] = Distribution coefficient, log D by shake flask method; type: physicochemical; conditions: octanol/water
# Method in brief: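 LogD measured by the shake-flask method; described elsewhere in the paper as lipophilicity at pH 7.4.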
# Melanocortin receptor 3 [21] = target: Melanocortin receptor 3 (Mus musculus, UniProt P33033); assay: Binding affinity to mouse MC3R
# Mus musculus = assay: Increase in lean body mass in Lewis lung carcinoma bearing C57BL/6J mouse at 3 mg/kg, ip bid after 4 days; type: functional; conditions: route intraperitoneal
# Method in brief: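 Male C57BL/6J mice inoculated with Lewis lung carcinoma cells. From day 11 after inoculation, mice were dosed i.p. twice daily at 3 or 9 mg/kg for 4 days and compared with vehicle-treated tumor-bearing controls. Food intake and body weight were recorded; lean body mass was measured by DEXA.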
# [22] = Tmax in CD1 mouse at 10 mg/kg, ip; type: ADME, organism-based; design: dose 10 mg/kg, route intraperitoneal; conditions: in vivo
# [23] = Clearance in monkey at 5 mg/kg, iv; type: ADME, organism-based, Macaca mulatta; design: dose 5 mg/kg, route intravenous; conditions: rhesus monkey, in vivo
# Cytochrome P450 2C9 = Cytochrome P450 2C9 (Homo sapiens, UniProt P11712); assay: Inhibition of CYP2C9; type: ADME
# [24] = Cmax in dog at 10 mg/kg, po; type: ADME, organism-based, Canis lupus familiaris; design: dose 10 mg/kg, route oral; conditions: in vivo
# [25] = Clearance in CD1 mouse at 5 mg/kg, iv; type: ADME, organism-based; design: dose 5 mg/kg, route intravenous; conditions: in vivo; method in brief: as §2
# [26] = Ratio of drug level in brain to plasma in CD1 mouse at 10 mg/kg, ip; type: ADME, organism-based; design: dose 10 mg/kg, route intraperitoneal; conditions: read-out: BPR
# Melanocortin receptor 5 = Melanocortin receptor 5 (Homo sapiens, UniProt P33032); assay: Displacement of [125I]NDPMSH from human MC5R expressed in HEK293 cells; type: cell-based
# Cytochrome P450 1A2 = target: T2, Cytochrome P450 1A2 (Homo sapiens, UniProt P05177); assay: Inhibition of CYP1A2; type: ADME
# T2 sequence (P05177 whole entry): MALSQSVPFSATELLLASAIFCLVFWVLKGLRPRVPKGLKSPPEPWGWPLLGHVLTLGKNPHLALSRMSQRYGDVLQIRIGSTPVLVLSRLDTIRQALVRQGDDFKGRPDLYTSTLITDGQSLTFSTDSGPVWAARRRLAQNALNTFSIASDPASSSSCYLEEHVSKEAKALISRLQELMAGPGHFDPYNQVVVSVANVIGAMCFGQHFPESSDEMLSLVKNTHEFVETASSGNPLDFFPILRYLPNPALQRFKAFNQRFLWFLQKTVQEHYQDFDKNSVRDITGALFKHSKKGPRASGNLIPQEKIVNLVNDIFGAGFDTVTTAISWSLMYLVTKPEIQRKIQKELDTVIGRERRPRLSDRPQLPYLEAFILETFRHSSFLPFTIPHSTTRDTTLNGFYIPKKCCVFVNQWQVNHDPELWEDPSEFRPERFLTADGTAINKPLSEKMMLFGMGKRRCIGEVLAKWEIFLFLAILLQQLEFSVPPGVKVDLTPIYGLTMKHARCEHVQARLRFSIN
# [27] = Ratio of drug level in brain to plasma in Sprague-Dawley rat at 10 mg/kg, po after 1 hr; type: ADME, organism-based; design: dose 10 mg/kg, route oral; conditions: brain and plasma, read-out: BPR
# Method in brief: (§4)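 Sprague–Dawley rats, three animals per route; i.v. dose 5 mg/kg and oral 10 mg/kg. Brain concentrations and brain/plasma ratios taken from the oral dosing at 1 and 4 h post-dose.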
# [28] = Ratio of drug level in brain to plasma in CD1 mouse at 5 mg/kg, iv after 1 hr; type: ADME, organism-based; design: dose 5 mg/kg, route intravenous; conditions: brain and plasma, read-out: BPR
# Melanocortin receptor 4 [29] = target: T1, Melanocortin receptor 4; assay: Antagonist activity at human MC4R expressed in HEK293 cells assessed as inhibition of alpha-MSH-stimulated cAMP production; type: functional, cell-based
# [30] = target: Growth hormone secretagogue receptor type 1 (Homo sapiens, UniProt Q92847); assay: Agonist activity at GHSR; type: functional
# [31] = Plasma concentration in CD1 mouse at 10 mg/kg, ip after 8 hrs; type: ADME, organism-based; design: dose 10 mg/kg, route intraperitoneal
# [32] = AUC in monkey at 10 mg/kg, po; type: ADME, organism-based, Macaca mulatta; design: dose 10 mg/kg, route oral; conditions: rhesus monkey, plasma
# [33] = Clearance in dog at 5 mg/kg, iv; type: ADME, organism-based, Canis lupus familiaris; design: dose 5 mg/kg, route intravenous; conditions: in vivo
# [34] = Half life in monkey at 5 mg/kg, iv; type: ADME, organism-based, Macaca mulatta; design: dose 5 mg/kg, route intravenous; conditions: rhesus monkey, in vivo
# [35] = Cmax in Sprague-Dawley rat at 10 mg/kg, po; type: ADME, organism-based; design: dose 10 mg/kg, route oral; conditions: in vivo
# [36] = Oral bioavailability in Sprague-Dawley rat at 10 mg/kg, po; type: ADME, organism-based; conditions: in vivo; method in brief: as §4
# [37] = Volume of distribution in CD1 mouse at 5 mg/kg, iv; type: ADME, organism-based; design: dose 5 mg/kg, route intravenous; conditions: in vivo; method in brief: as §1
# Melanocortin receptor 3 [38] = target: Melanocortin receptor 3 (Homo sapiens, UniProt P41968); assay: Displacement of [125I]NDPMSH from human MC3R expressed in HEK293 cells; type: cell-based
# Sequence of Melanocortin receptor 3 (Homo sapiens, UniProt P41968) (P41968 whole entry): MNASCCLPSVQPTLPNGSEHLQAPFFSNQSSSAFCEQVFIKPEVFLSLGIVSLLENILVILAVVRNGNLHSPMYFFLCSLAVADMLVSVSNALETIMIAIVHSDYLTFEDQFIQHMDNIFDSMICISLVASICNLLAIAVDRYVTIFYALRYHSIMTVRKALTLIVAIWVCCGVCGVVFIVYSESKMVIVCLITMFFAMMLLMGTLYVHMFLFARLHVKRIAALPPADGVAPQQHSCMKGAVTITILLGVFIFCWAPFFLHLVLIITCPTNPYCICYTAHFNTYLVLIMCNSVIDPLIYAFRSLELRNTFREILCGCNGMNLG
# T1 sequence (P32245 whole entry): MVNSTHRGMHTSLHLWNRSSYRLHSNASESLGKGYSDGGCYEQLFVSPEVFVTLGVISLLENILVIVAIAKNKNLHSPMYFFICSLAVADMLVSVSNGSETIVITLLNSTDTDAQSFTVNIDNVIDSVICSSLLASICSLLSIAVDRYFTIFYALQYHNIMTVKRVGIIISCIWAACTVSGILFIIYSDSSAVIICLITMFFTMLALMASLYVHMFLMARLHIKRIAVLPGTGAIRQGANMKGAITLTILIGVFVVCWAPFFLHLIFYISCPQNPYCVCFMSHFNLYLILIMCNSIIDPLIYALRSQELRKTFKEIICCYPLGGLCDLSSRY
# Sequence of Growth hormone secretagogue receptor type 1 (Q92847 whole entry): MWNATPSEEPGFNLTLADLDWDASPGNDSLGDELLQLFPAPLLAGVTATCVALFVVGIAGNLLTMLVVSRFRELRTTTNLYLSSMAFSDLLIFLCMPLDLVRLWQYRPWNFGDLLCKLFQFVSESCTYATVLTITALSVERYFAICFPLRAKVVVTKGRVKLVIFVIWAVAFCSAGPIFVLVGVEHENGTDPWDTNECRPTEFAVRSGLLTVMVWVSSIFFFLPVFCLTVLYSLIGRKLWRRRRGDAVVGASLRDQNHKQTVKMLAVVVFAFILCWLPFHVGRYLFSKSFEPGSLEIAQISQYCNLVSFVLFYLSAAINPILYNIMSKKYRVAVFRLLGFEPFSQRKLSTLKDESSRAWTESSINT
# Sequence of Cytochrome P450 3A4 (P08684 whole entry): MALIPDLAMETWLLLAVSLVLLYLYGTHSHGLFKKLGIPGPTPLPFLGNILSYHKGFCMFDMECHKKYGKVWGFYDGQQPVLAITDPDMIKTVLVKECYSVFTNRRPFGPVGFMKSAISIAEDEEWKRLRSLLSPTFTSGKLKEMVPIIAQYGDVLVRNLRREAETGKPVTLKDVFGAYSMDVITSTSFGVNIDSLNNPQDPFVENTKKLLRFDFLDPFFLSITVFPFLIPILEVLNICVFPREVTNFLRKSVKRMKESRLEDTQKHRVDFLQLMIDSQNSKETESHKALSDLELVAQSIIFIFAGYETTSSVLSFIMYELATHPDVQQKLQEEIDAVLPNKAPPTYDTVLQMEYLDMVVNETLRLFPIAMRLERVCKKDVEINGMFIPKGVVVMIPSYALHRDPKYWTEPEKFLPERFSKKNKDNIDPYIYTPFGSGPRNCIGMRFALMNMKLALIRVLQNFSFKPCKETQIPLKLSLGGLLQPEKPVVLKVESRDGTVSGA
# Sequence of Melanocortin receptor 3 (Mus musculus, UniProt P33033) (P33033 whole entry): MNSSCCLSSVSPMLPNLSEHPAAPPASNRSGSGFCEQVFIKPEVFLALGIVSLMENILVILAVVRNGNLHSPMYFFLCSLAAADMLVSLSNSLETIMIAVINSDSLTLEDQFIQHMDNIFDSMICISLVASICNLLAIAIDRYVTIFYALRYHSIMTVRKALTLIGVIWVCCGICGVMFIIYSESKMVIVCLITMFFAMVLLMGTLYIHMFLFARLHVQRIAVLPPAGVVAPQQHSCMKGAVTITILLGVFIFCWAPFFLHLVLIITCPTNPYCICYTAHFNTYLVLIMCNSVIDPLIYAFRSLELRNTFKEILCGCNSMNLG
# Sequence of Cytochrome P450 2C9 (P11712 whole entry): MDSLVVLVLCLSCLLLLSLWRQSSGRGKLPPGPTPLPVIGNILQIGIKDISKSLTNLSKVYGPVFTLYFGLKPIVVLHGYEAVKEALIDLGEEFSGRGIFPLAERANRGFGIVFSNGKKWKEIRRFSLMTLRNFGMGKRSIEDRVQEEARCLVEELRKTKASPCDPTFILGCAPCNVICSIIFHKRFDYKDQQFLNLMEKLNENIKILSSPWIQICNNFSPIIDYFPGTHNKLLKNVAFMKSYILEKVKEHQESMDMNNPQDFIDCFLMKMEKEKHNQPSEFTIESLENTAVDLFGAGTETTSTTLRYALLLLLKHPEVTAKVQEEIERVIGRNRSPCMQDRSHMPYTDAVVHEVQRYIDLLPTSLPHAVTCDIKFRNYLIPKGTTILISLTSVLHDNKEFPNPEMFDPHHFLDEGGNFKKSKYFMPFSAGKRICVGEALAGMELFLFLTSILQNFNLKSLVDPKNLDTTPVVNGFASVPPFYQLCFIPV
# Sequence of Melanocortin receptor 5 (P33032 whole entry): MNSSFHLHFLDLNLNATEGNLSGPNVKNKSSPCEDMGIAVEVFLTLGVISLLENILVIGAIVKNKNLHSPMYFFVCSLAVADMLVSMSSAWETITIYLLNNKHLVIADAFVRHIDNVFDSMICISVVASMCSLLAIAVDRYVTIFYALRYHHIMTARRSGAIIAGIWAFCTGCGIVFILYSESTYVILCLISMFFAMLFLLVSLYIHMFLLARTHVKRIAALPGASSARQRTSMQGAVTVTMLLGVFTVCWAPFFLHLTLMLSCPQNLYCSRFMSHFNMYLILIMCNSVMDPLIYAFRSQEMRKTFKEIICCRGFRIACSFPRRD
# Sequence of Melanocortin receptor 4 (Mus musculus, UniProt P56450) (P56450 whole entry): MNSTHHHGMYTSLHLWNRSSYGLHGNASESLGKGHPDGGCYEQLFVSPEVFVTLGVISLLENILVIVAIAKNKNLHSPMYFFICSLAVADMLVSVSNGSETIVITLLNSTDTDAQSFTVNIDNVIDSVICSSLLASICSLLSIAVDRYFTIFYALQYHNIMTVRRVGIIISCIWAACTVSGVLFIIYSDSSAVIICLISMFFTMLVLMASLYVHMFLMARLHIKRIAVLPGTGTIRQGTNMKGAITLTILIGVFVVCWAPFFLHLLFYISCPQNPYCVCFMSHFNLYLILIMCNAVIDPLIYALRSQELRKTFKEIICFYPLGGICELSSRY
compound,measurement,setting,value
CC(C)C[C@H](NC(=O)CCN(C)C)c1cc(Cl)ccc1N1CCN(C(=O)[C@H](C)Cc2ccc(Cl)cc2)CC1,Ki,Melanocortin receptor 4 [1],18 nM
same,Tmax,[2],0.5 h
same,clearance,[3],13 mL/min/kg
same,Vd,[4],11.8 L/kg
same,AUC,[5],1480 ng·h/mL
same,half-life,[6],2.2 h
same,concentration at 1 h,[7],800 ng/g
same,concentration at 4 h,[8],177 ng/g
same,concentration at 1 h,[9],3 ng/g
same,bioavailability,[10],13.1%
same,AUC,[11],3700 ng·h/mL
same,half-life,[12],3.5 h
same,Ki,Melanocortin receptor 4 [13],3.4 nM
same,Cmax,[14],1520 ng/mL
same,AUC,[15],3070 ng·h/mL
same,half-life,[16],4.7 h
same,Tmax,[17],2.7 h
same,AUC,[18],2510 ng·h/mL
same,concentration at 4 h,[19],27 ng/g
same,IC50,Cytochrome P450 3A4,> 10000 nM
same,logD,[20],3.9
same,Ki,Melanocortin receptor 3 [21],340 nM
same,Activity,Mus musculus,7%
same,Tmax,[22],0.3 h
same,clearance,[23],24.3 mL/min/kg
same,IC50,Cytochrome P450 2C9,> 10000 nM
same,Cmax,[24],142 ng/mL
same,clearance,[25],36 mL/min/kg
same,Kp,[26],2
same,Ki,Melanocortin receptor 5,600 nM
same,IC50,Cytochrome P450 1A2,> 10000 nM
same,Kp at 1 h,[27],0.1
same,Kp at 1 h,[28],2.4
same,IC50,Melanocortin receptor 4 [29],930 nM
same,EC50,[30],720 nM
same,Intrinsic activity,[30],47%
same,concentration at 8 h,[31],100 ng/mL
same,AUC,[32],1070 ng·h/mL
same,clearance,[33],29.4 mL/min/kg
same,half-life,[34],4.1 h
same,Cmax,[35],163 ng/mL
same,bioavailability,[36],18%
same,Vd,[37],11 L/kg
same,Ki,Melanocortin receptor 3 [38],710 nM
